Source: PubChem BioAssay
Rows were chosen to be rich in hits. Some 3.5% of all compounds tested hit in one or more screens of this group.
AHR activator: AHR activators, primary screen, cell-based, luminescence, luciferase reporter, human. Aryl hydrocarbon receptor (Homo sapiens), P35869. AHR-responsive luciferase reporter cells. activation, % at 5 µM. hit rate 2.5% among 320,000. AID 2796, 2010; in the data active = activation above about 47%
FXIa inh: human FXIa protease inhibitors, primary screen, biochemical, 1536-well | Coagulation factor XI (Homo sapiens), P03951 | purified FXIa, Boc-Glu-Ala-Arg-AMC fluorogenic substrate | inhibition, % at 5 µM | hit rate 0.14% among 220,000 | AID 798, 2007;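 active = inhibition of at least 40%; inactive = inhibition below 40%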;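 note: fluorescence of freed AMC excited at 355 nm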
Target sequence (P03951 19-387 limits assumed): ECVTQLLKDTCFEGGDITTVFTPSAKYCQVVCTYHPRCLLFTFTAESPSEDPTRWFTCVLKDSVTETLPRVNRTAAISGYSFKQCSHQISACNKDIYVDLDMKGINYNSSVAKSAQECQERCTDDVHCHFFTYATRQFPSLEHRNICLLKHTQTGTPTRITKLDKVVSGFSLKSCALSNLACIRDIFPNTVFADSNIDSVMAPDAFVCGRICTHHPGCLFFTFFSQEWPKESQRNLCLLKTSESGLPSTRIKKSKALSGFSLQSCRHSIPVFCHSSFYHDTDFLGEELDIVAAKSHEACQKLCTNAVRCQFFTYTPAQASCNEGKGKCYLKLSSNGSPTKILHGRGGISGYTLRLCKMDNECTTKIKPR
Target sequence (P03951 388-625 limits assumed): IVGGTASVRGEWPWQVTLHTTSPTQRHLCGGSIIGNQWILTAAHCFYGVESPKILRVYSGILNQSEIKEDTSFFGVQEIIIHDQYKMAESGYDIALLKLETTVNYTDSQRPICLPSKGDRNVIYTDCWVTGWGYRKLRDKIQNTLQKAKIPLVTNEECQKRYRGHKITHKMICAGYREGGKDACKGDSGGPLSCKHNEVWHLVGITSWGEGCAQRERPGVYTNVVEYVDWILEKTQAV
FXIIa inh 1536: human FXIIa protease inhibitors, primary screen, biochemical, 1536-well; purified FXIIa, Boc-QGR-AMC fluorogenic substrate, 2 h; inhibition, % at 5 µM; hit rate 0.3% among 220,000; AID 800, 2007; in the data active = inhibition above about 40%
KLK5 inh: human KLK5 protease inhibitors, primary screen, biochemical, 1536-well; Kallikrein-5 (Homo sapiens), Q9Y337; recombinant hK5, fluorogenic AMC substrate cleavage; inhibition, % at 5 µM; hit rate 0.59% among 210,000;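 active = inhibition of 40% or more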
STAT3 activator: IL-6 driven STAT3 reporter potentiators, primary screen, U3A cells, luciferase, luminescence, MLSCN library; IL-6 STAT3-luciferase reporter; 100% = signal with IL-6 EC80 alone; activation (% of control), % at 5.6 µM; hit rate 0.91% among 190,000; AID 871, 2007;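 active = activation above the screen-wide mean of compound activation plus 3 SD, cut at about 130% in these data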
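Detection: reporter luminescence signal / Assay system: STAT1-lacking human U3A cells, STAT3 luciferase reporter / Incubation: compound pre-incubation 1 h before IL-6, then 6 h stimulation at 37 °C / Control set: IL-6-only high control / Read-out: % activation relative to IL-6 control / Probe or stimulus: Interleukin-6, 33 ng/mL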
Thrombin inh: human alpha-thrombin inhibitors, primary screen, counter-screen for coagulation protease inhibitor project, biochemical, 1536-well, fluorogenic AMC substrate. Prothrombin (Homo sapiens), P00734. Boc-VPR-AMC fluorogenic substrate cleavage. inhibition, % at 5 µM. hit rate 0.26% among 220,000;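 active = inhibition at or above 40%; inactive = inhibition below 40%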
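Test system: human alpha-thrombin protein / Dosing: one concentration per compound, 5 µM, with 0.2% DMSO / Medium: pH 7.5 Tris-saline with Tween 20 / Benchmarks: no-compound enzyme wells and no-enzyme blanks / Read-out basis: percent inhibition of thrombin substrate cleavage / Timing: reaction at room temperature / Measured by: fluorescence, ex 355 nm, em 460 nm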
Hits are given with their value.

For Cc1ccsc1C(=O)OCC(=O)Nc1sccc1C(N)=O the results were AHR activator inactive, FXIa inh inactive, FXIIa inh 1536 inactive, KLK5 inh inactive, STAT3 activator inactive and Thrombin inh inactive.
`NC(=O)NC(CC(=O)NNC(=O)c1cccs1)c1ccc(Cl)cc1` (stereo unspecified) gave AHR activator inactive.
`O=C(CSc1nnc(COc2ccccc2Cl)o1)Nc1ccccc1` gave AHR activator inactive.
Screening Cn1ccsc1=NC(=O)c1ccc(S(C)(=O)=O)c([N+](=O)[O-])c1 returned AHR activator 61.8.
CCN(CC)C(=O)c1csc(Nc2ccc(C)cc2)n1 was read as AHR activator inactive, FXIa inh inactive, FXIIa inh 1536 inactive, KLK5 inh inactive, STAT3 activator inactive and Thrombin inh inactive.
O=C(CSc1nnc(-c2ccncc2)n1Cc1ccco1)Nc1nc(-c2ccccc2)cs1 was read as AHR activator 47.7, FXIa inh inactive, FXIIa inh 1536 inactive, KLK5 inh inactive, STAT3 activator inactive and Thrombin inh inactive.
CN1C(=O)CSC1=S was read as AHR activator inactive.
Cc1ccc(/C=N/NC(=O)c2cccnc2)o1 was read as AHR activator 72.3, FXIa inh inactive, FXIIa inh 1536 inactive, KLK5 inh inactive, STAT3 activator inactive and Thrombin inh inactive.
`Cc1oc(-c2ccc(C(F)(F)F)cc2)nc1CN(Cc1ccccn1)C[C@@H]1CCC(=O)N1` gave AHR activator 75, FXIa inh inactive, FXIIa inh 1536 inactive, STAT3 activator inactive and Thrombin inh inactive.
Cc1cc(C(=O)Nc2ccccc2)c2ccccc2n1 was read as AHR activator inactive.
Screening Oc1[nH]c2ccccc2c1N=NC(=S)NCC1CCCO1 (stereo unspecified) returned AHR activator inactive, FXIa inh inactive, FXIIa inh 1536 inactive, KLK5 inh inactive, STAT3 activator inactive and Thrombin inh inactive.
Cc1ccccc1NC(=O)CN1C(=O)N/C(=C\c2ccccc2OCc2ccc(C(=O)O)cc2)C1=O was read as AHR activator inactive.
`COc1cc([N+](=O)[O-])ccc1NC(=O)CSc1nc2ccccc2n1-c1ccccc1` gave AHR activator 61.3, FXIa inh inactive, FXIIa inh 1536 inactive, KLK5 inh inactive, STAT3 activator inactive and Thrombin inh inactive.
Screening N#Cc1cc(NC(=O)c2ccc(F)cc2)c(=O)n2c1[nH]c1ccccc12 returned AHR activator inactive, FXIa inh inactive, FXIIa inh 1536 inactive, KLK5 inh inactive, STAT3 activator inactive and Thrombin inh inactive.
For Cc1cc(=O)[nH]c2ccccc12 the results were AHR activator inactive, FXIa inh inactive, FXIIa inh 1536 inactive, KLK5 inh inactive, STAT3 activator inactive and Thrombin inh inactive.
Screening Cc1cc(C(=O)Nc2ccc(Cl)cc2)c2ccccc2n1 returned AHR activator 66.
For O=C(O)c1cccc(N2CCCC2=O)c1 the results were AHR activator inactive, FXIa inh inactive, FXIIa inh 1536 inactive, KLK5 inh inactive, STAT3 activator inactive and Thrombin inh inactive.
Screening CCN(CC)c1ccc(/C=N/NC(=O)Nc2ccccc2)cc1 returned AHR activator inactive, FXIa inh inactive, FXIIa inh 1536 inactive, KLK5 inh inactive, STAT3 activator inactive and Thrombin inh inactive.
`Nc1c(C(=O)N/N=C/c2ccccc2Cl)oc2nc(-c3ccccc3)cc(-c3ccco3)c12` gave AHR activator 49.9, FXIa inh inactive, FXIIa inh 1536 inactive, KLK5 inh inactive and Thrombin inh inactive.
For CSCc1ccc(C(=O)NC2CC(C)(C)Cc3c2cnn3-c2ccc(F)cc2)o1 (stereo unspecified) the results were AHR activator inactive.
